Key:
Blood [1] = assay: Biodistribution in iv dosed rat blood after 60 mins; type: ADME, organism-based; conditions: in vivo, 1 h
Outline: (§1)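 [18F]-labeled tracer was given to rats under isoflurane anesthesia: 0.2 ml sterile water with 1 mg/mL BSA and 10–100 μCi, into the femoral vein. Three rats per group. Animals were killed by cervical dislocation under anesthesia at the stated time. Organs were removed, weighed and counted. Uptake was calculated as percent dose against a 1% aliquot of the injected dose counted alongside.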

Lung [2] = assay: Biodistribution in iv dosed rat lungs after 60 mins; type: ADME, organism-based; conditions: in vivo, 1 h; outline: as §1
Spleen [3] = assay: Biodistribution in iv dosed rat spleen after 2 mins; type: ADME, organism-based; conditions: in vivo
Kidney [4] = assay: Biodistribution in iv dosed rat kidney after 120 mins; type: ADME, organism-based; conditions: in vivo, 2 h; outline: as §1
Liver [5] = assay: Biodistribution in iv dosed rat liver after 120 mins; type: ADME, organism-based; conditions: in vivo, 2 h; outline: as §1
Blood [6] = assay: Biodistribution in iv dosed rat blood after 240 mins; type: ADME, organism-based; conditions: in vivo, 4 h; outline: as §1
Heart [7] = assay: Biodistribution in iv dosed rat heart after 2 mins; type: ADME, organism-based; conditions: in vivo; outline: as §1
Nucleic Acid [8] = assay: Ratio of drug level in cortex to cerebellum in rat assessed as radioactivity after 240 mins; type: ADME, tissue-based; conditions: in vivo, 4 h
Kidney [9] = assay: Biodistribution in iv dosed rat kidney after 60 mins; type: ADME, organism-based; conditions: in vivo, 1 h; outline: as §1
Nucleic Acid [10] = assay: Ratio of drug level in cortex to cerebellum in rat assessed as radioactivity after 120 mins; type: ADME, tissue-based; conditions: in vivo, 2 h
Outline: (§2)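 Groups of three normal rats under isoflurane received the [18F] tracer (10–100 μCi in 0.2 ml sterile water containing 1 mg/mL BSA) into the femoral vein. They were killed by cervical dislocation under anesthesia at the stated time. Cortex, striatum, hippocampus, hypothalamus and cerebellum were dissected, weighed and gamma-counted. %dose/g was set against a 100-fold diluted dose aliquot, and each region was divided by cerebellum.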

Kidney [11] = assay: Biodistribution in iv dosed rat kidney after 30 mins; type: ADME, organism-based; conditions: in vivo, 0.5 h; outline: as §1
Striatum [12] = assay: Biodistribution in iv dosed rat striatum assessed as radioactivity after 30 mins; type: ADME, organism-based; conditions: in vivo, 0.5 h
Cortex = assay: Biodistribution in iv dosed rat cortex assessed as radioactivity after 240 mins; type: ADME, organism-based; conditions: in vivo, 4 h
Outline: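 Rats received the [18F] tracer under isoflurane anesthesia: 0.2 ml sterile water with 1 mg/mL BSA and 10–100 μCi, into the femoral vein. Three rats per group. After cervical dislocation under anesthesia, the cortex was dissected, weighed and gamma-counted. Percent dose/g was calculated against a 100-fold diluted aliquot of the injected dose.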

Lung [13] = assay: Biodistribution in iv dosed rat lungs after 30 mins; type: ADME, organism-based; conditions: in vivo, 0.5 h; outline: as §1
Zone of skin = assay: Biodistribution in iv dosed rat skin after 30 mins; type: ADME, organism-based; conditions: in vivo, 0.5 h
Outline: (§3)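 Rats, 3 per group, under isoflurane. ¹⁸F tracer (10–100 μCi) in 0.2 ml sterile water with 1 mg/mL BSA injected into the femoral vein. Killed by cervical dislocation under anesthesia at the stated time. Organs removed, weighed and counted. % dose/organ calculated against counts of a 1% diluted aliquot of the injected dose.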

Nucleic Acid [14] = assay: Ratio of drug level in hypothalamus to cerebellum in rat after 120 mins; type: ADME, tissue-based; conditions: in vivo, 2 h
Outline: (§4)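 Rats, 3 per group, given ¹⁸F tracer (10–100 μCi, 0.2 ml sterile water with 1 mg/mL BSA) into the femoral vein under isoflurane. Brain regions, including hypothalamus, striatum and cerebellum, dissected, weighed and counted. % dose/g calculated against a 1% diluted aliquot of the dose. Region/cerebellum ratio is region %dose/g divided by cerebellum %dose/g. SD of the ratio propagated from both means and SDs.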

Brain [15] = assay: Biodistribution in iv dosed rat brain after 30 mins; type: ADME, organism-based; conditions: in vivo, 0.5 h; outline: as §1
Nucleic Acid [16] = assay: Ratio of drug level in cortex to cerebellum in rat assessed as radioactivity after 2 mins; type: ADME, tissue-based; conditions: in vivo
Kidney [17] = assay: Biodistribution in iv dosed rat kidney after 2 mins; type: ADME, organism-based; conditions: in vivo; outline: as §1
Spleen [18] = assay: Biodistribution in iv dosed rat spleen after 120 mins; type: ADME, organism-based; conditions: in vivo, 2 h; outline: as §3
Nucleic Acid [19] = assay: Ratio of drug level in striatum to cerebellum in rat assessed as radioactivity after 240 mins; type: ADME, tissue-based; conditions: in vivo, 4 h
Brain [20] = assay: Biodistribution in iv dosed rat brain after 120 mins; type: ADME, organism-based; conditions: in vivo, 2 h; outline: as §1
Spleen [21] = assay: Biodistribution in iv dosed rat spleen after 30 mins; type: ADME, organism-based; conditions: in vivo, 0.5 h; outline: as §3
Heart [22] = assay: Biodistribution in iv dosed rat heart after 30 mins; type: ADME, organism-based; conditions: in vivo, 0.5 h; outline: as §1
Nucleic Acid [23] = assay: Ratio of drug level in hypothalamus to cerebellum in rat after 30 mins; type: ADME, tissue-based; conditions: in vivo, 0.5 h; outline: as §4
Liver [24] = assay: Biodistribution in iv dosed rat liver after 240 mins; type: ADME, organism-based; conditions: in vivo, 4 h; outline: as §1
Heart [25] = assay: Biodistribution in iv dosed rat heart after 240 mins; type: ADME, organism-based; conditions: in vivo, 4 h; outline: as §1
Blood [26] = assay: Biodistribution in iv dosed rat blood after 120 mins; type: ADME, organism-based; conditions: in vivo, 2 h; outline: as §1
Heart [27] = assay: Biodistribution in iv dosed rat heart after 60 mins; type: ADME, organism-based; conditions: in vivo, 1 h; outline: as §1
Nucleic Acid [28] = assay: Ratio of drug level in hypothalamus to cerebellum in rat after 2 mins; type: ADME, tissue-based; conditions: in vivo
Lung [29] = assay: Biodistribution in iv dosed rat lungs after 240 mins; type: ADME, organism-based; conditions: in vivo, 4 h; outline: as §1
Lung [30] = assay: Biodistribution in iv dosed rat lungs after 120 mins; type: ADME, organism-based; conditions: in vivo, 2 h; outline: as §1
Nucleic Acid [31] = assay: Ratio of drug level in hippocampus to cerebellum in rat assessed as radioactivity after 240 mins; type: ADME, tissue-based; conditions: in vivo, 4 h
Blood [32] = assay: Biodistribution in iv dosed rat blood after 2 mins; type: ADME, organism-based; conditions: in vivo; outline: as §1
Bone [33] = assay: Biodistribution in iv dosed rat bone after 2 mins; type: ADME, organism-based, Bone element; conditions: in vivo; outline: as §1
Muscle tissue [34] = assay: Biodistribution in iv dosed rat muscle after 30 mins; type: ADME, organism-based; conditions: in vivo, 0.5 h; outline: as §1
Liver [35] = assay: Biodistribution in iv dosed rat liver after 60 mins; type: ADME, organism-based; conditions: in vivo, 1 h; outline: as §1
Blood [36] = assay: Biodistribution in iv dosed rat blood after 30 mins; type: ADME, organism-based; conditions: in vivo, 0.5 h; outline: as §1
Brain [37] = assay: Biodistribution in iv dosed rat brain after 240 mins; type: ADME, organism-based; conditions: in vivo, 4 h; outline: as §1
Muscle tissue [38] = assay: Biodistribution in iv dosed rat muscle after 2 mins; type: ADME, organism-based; conditions: in vivo; outline: as §1
Striatum [39] = assay: Biodistribution in iv dosed rat striatum assessed as radioactivity after 240 mins; type: ADME, organism-based; conditions: in vivo, 4 h
Nucleic Acid [40] = assay: Ratio of drug level in striatum to cerebellum in rat assessed as radioactivity after 60 mins; type: ADME, tissue-based; conditions: in vivo, 1 h
Nucleic Acid [41] = assay: Ratio of drug level in striatum to cerebellum in rat assessed as radioactivity after 2 mins; type: ADME, tissue-based; conditions: in vivo
Kidney [42] = assay: Biodistribution in iv dosed rat kidney after 240 mins; type: ADME, organism-based; conditions: in vivo, 4 h; outline: as §1
Brain [43] = assay: Biodistribution in iv dosed rat brain after 2 mins; type: ADME, organism-based; conditions: in vivo; outline: as §1
Nucleic Acid [44] = assay: Ratio of drug level in cortex to cerebellum in rat assessed as radioactivity after 30 mins; type: ADME, tissue-based; conditions: in vivo, 0.5 h; outline: as §2
Nucleic Acid [45] = assay: Ratio of drug level in striatum to cerebellum in rat assessed as radioactivity after 30 mins; type: ADME, tissue-based; conditions: in vivo, 0.5 h; outline: as §2
Striatum [46] = assay: Biodistribution in iv dosed rat striatum assessed as radioactivity after 2 mins; type: ADME, organism-based; conditions: in vivo
Nucleic Acid [47] = assay: Ratio of drug level in hippocampus to cerebellum in rat assessed as radioactivity after 60 mins; type: ADME, tissue-based; conditions: in vivo, 1 h
Lung [48] = assay: Biodistribution in iv dosed rat lungs after 2 mins; type: ADME, organism-based; conditions: in vivo; outline: as §1
Bone [49] = assay: Biodistribution in iv dosed rat bone after 60 mins; type: ADME, organism-based, Bone element; conditions: in vivo, 1 h; outline: as §1
Brain [50] = assay: Biodistribution in iv dosed rat brain after 60 mins; type: ADME, organism-based; conditions: in vivo, 1 h; outline: as §1
Nucleic Acid [51] = assay: Ratio of drug level in striatum to cerebellum in rat assessed as radioactivity after 120 mins; type: ADME, tissue-based; conditions: in vivo, 2 h; outline: as §2
Liver [52] = assay: Biodistribution in iv dosed rat liver after 2 mins; type: ADME, organism-based; conditions: in vivo; outline: as §1
Spleen [53] = assay: Biodistribution in iv dosed rat spleen after 60 mins; type: ADME, organism-based; conditions: in vivo, 1 h
Nucleic Acid [54] = assay: Ratio of drug level in hypothalamus to cerebellum in rat assessed as radioactivity after 240 mins; type: ADME, tissue-based; conditions: in vivo, 4 h
Muscle tissue [55] = assay: Biodistribution in iv dosed rat muscle after 60 mins; type: ADME, organism-based; conditions: in vivo, 1 h; outline: as §1
Heart [56] = assay: Biodistribution in iv dosed rat heart after 120 mins; type: ADME, organism-based; conditions: in vivo, 2 h; outline: as §1
Muscle tissue [57] = assay: Biodistribution in iv dosed rat muscle after 120 mins; type: ADME, organism-based; conditions: in vivo, 2 h; outline: as §1
Nucleic Acid [58] = assay: Ratio of drug level in hippocampus to cerebellum in rat assessed as radioactivity after 120 mins; type: ADME, tissue-based; conditions: in vivo, 2 h; outline: as §2

Drug uptake (Blood [1]): 7.05 %ID
Drug uptake (Lung [2]): 3.44 %ID
Drug uptake (Spleen [3]): 1.05 %ID
Drug uptake (Kidney [4]): 2 %ID
Drug uptake (Liver [5]): 2.85 %ID
Drug uptake (Blood [6]): 5.21 %ID
Drug uptake (Heart [7]): 1.38 %ID
Ratio (Nucleic Acid [8]): 3.21
Drug uptake (Kidney [9]): 2.44 %ID
Ratio (Nucleic Acid [10]): 2.9
Drug uptake (Kidney [11]): 2.85 %ID
Drug uptake (Striatum [12]): 1.09 % ID/g
Drug uptake (Cortex): 0.82 % ID/g
Drug uptake (Lung [13]): 4.63 %ID
Drug uptake (Zone of skin): 7.06 %ID
Ratio (Nucleic Acid [14]): 3.7
Drug uptake (Brain [15]): 1.88 %ID
Ratio (Nucleic Acid [16]): 1.45
Drug uptake (Kidney [17]): 5.33 %ID
Drug uptake (Spleen [18]): 0.54 %ID
Ratio (Nucleic Acid [19]): 3.84
Drug uptake (Brain [20]): 2.16 %ID
Drug uptake (Spleen [21]): 0.7 %ID
Drug uptake (Heart [22]): 0.23 %ID
Ratio (Nucleic Acid [23]): 2.04
Drug uptake (Liver [24]): 2.13 %ID
Drug uptake (Heart [25]): 0.12 %ID
Drug uptake (Blood [26]): 6.19 %ID
Drug uptake (Heart [27]): 0.21 %ID
Ratio (Nucleic Acid [28]): 0.95
Drug uptake (Lung [29]): 2.1 %ID
Drug uptake (Lung [30]): 2.98 %ID
Ratio (Nucleic Acid [31]): 2.99
Drug uptake (Blood [32]): 4.67 %ID
Drug uptake (Bone [33]): 9.88 %ID
Drug uptake (Muscle tissue [34]): 15.9 %ID
Drug uptake (Liver [35]): 3.45 %ID
Drug uptake (Blood [36]): 5.7 %ID
Drug uptake (Brain [37]): 1.57 %ID
Drug uptake (Muscle tissue [38]): 18.2 %ID
Drug uptake (Striatum [39]): 0.98 % ID/g
Ratio (Nucleic Acid [40]): 2.76
Ratio (Nucleic Acid [41]): 0.96
Drug uptake (Kidney [42]): 1.53 %ID
Drug uptake (Brain [43]): 2.05 %ID
Ratio (Nucleic Acid [44]): 1.95
Ratio (Nucleic Acid [45]): 1.86
Drug uptake (Striatum [46]): 1.02 % ID/g
Ratio (Nucleic Acid [47]): 2.21
Drug uptake (Lung [48]): 10.3 %ID
Drug uptake (Bone [49]): 8.53 %ID
Drug uptake (Brain [50]): 1.92 %ID
Ratio (Nucleic Acid [51]): 2.84
Drug uptake (Liver [52]): 11.1 %ID
Drug uptake (Spleen [53]): 0.68 %ID
Ratio (Nucleic Acid [54]): 4.26
Drug uptake (Muscle tissue [55]): 15.5 %ID
Drug uptake (Heart [56]): 0.19 %ID
Drug uptake (Muscle tissue [57]): 10.2 %ID
Ratio (Nucleic Acid [58]): 2.23
SMILES: CN(C)Cc1cc(OCC[18F])ccc1Sc1ccc(Br)cc1N

From ChEMBL document CHEMBL1138354, “2-(2'-((dimethylamino)methyl)-4'-(fluoroalkoxy)-phenylthio)benzenamine derivatives as serotonin transporter imaging agents” (J Med Chem, 2007)
